Test results as given in ChEMBL document CHEMBL4480442, “Phloroglucinols with Immunosuppressive Activities from the Fruits of Eucalyptus globulus” (J Nat Prod, 2019).
pIC50: −log10 of the molar value. Active and inactive are the calls of the source. No cut-off for these calls is given here.

What was measured:
[1] = Cytotoxicity against BALB/c mouse lymph node cells assessed as reduction in cell viability measured after 48 hrs by CCK8 assay; assay type: cell-based
[2] = Immunosuppressive activity in BALB/c mouse lymph node cells assessed as inhibition of concanavalin A stimulated T-cell proliferation measured after 48 hrs by CCK8 assay; assay type: functional
[3] = […], ratio of CC50 for BALB/c mouse lymph node cells to IC50 for immunosuppressive activity in BALB/c mouse lymph node cells assessed as inhibition of concanavalin A stimulated T-cell proliferation
Mus musculus [4] = species on record: Mus musculus; experiment: Immunosuppressive activity in concanavalin A stimulated BALB/c mouse lymph node cells assessed as increase in cytochrome c levels in cytoplasm at 1 to 20 uM measured after 48 hrs by Western blotting analysis; assay type: functional
Outline: (§1)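 Mouse […] cells, 2 × 10^6 cells/well, ConA (5 μg/mL) with compound at 1, 10, 20 μM for 48 h; cells washed with PBS, protein extracted and Western blotted; band densities quantified as Bax/Bcl-2 ratio and cytoplasmic/mitochondrial cytochrome c ratio; three independent experiments, means ± SEM.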

Mus musculus [5] = species on record: Mus musculus; experiment: Immunosuppressive activity in concanavalin A stimulated BALB/c mouse lymph node cells assessed as caspase-3 activation at 1 to 20 uM measured after 48 hrs; assay type: functional
Mus musculus [6] = species on record: Mus musculus; experiment: Immunosuppressive activity in BALB/c mouse lymph node cells assessed as inhibition of concanavalin A stimulated T-cell proliferation at 1 to 20 uM measured after 48 hrs by CCK8 assay; assay type: functional
Mus musculus [7] = species on record: Mus musculus; experiment: Immunosuppressive activity in BALB/c mouse lymph node cells assessed as inhibition of concanavalin A stimulated T-cell proliferation by measuring increase in LDH release at 1 to 20 uM; assay type: functional
[8] = Immunosuppressive activity in concanavalin A stimulated BALB/c mouse lymph node cells assessed as induction of apoptosis by measuring viable cells at 1 uM measured after 48 hrs by Annexin-V/propidium iodide staining based flow cytometry (reference value: 99.7%); assay type: functional
[9] = Immunosuppressive activity in concanavalin A stimulated BALB/c mouse lymph node cells assessed as induction of apoptosis by measuring early apoptotic cells at 1 uM measured after 48 hrs by Annexin-V/propidium iodide staining based flow cytometry (reference value: 0.1%); assay type: functional
[10] = Immunosuppressive activity in concanavalin A stimulated BALB/c mouse lymph node cells assessed as induction of apoptosis by measuring late apoptotic cells at 1 uM measured after 48 hrs by Annexin-V/propidium iodide staining based flow cytometry (reference value: 0.2%); assay type: functional
[11] = Immunosuppressive activity in concanavalin A stimulated BALB/c mouse lymph node cells assessed as induction of apoptosis by measuring necrotic cells at 1 uM measured after 48 hrs by Annexin-V/propidium iodide staining based flow cytometry (reference value: 0%); assay type: functional
[12] = Immunosuppressive activity in concanavalin A stimulated BALB/c mouse lymph node cells assessed as induction of apoptosis by measuring viable cells at 10 uM measured after 48 hrs by Annexin-V/propidium iodide staining based flow cytometry (reference value: 99.7%); assay type: functional
[13] = Immunosuppressive activity in concanavalin A stimulated BALB/c mouse lymph node cells assessed as induction of apoptosis by measuring early apoptotic cells at 10 uM measured after 48 hrs by Annexin-V/propidium iodide staining based flow cytometry (reference value: 0.1%); assay type: functional
[14] = Immunosuppressive activity in concanavalin A stimulated BALB/c mouse lymph node cells assessed as induction of apoptosis by measuring late apoptotic cells at 10 uM measured after 48 hrs by Annexin-V/propidium iodide staining based flow cytometry (reference value: 0.2%); assay type: functional
[15] = Immunosuppressive activity in concanavalin A stimulated BALB/c mouse lymph node cells assessed as induction of apoptosis by measuring necrotic cells at 10 uM measured after 48 hrs by Annexin-V/propidium iodide staining based flow cytometry (reference value: 0%); assay type: functional
[16] = Immunosuppressive activity in concanavalin A stimulated BALB/c mouse lymph node cells assessed as induction of apoptosis by measuring viable cells at 20 uM measured after 48 hrs by Annexin-V/propidium iodide staining based flow cytometry (reference value: 99.7%); assay type: functional
[17] = Immunosuppressive activity in concanavalin A stimulated BALB/c mouse lymph node cells assessed as induction of apoptosis by measuring early apoptotic cells at 20 uM measured after 48 hrs by Annexin-V/propidium iodide staining based flow cytometry (reference value: 0.1%); assay type: functional
[18] = Immunosuppressive activity in concanavalin A stimulated BALB/c mouse lymph node cells assessed as induction of apoptosis by measuring late apoptotic cells at 20 uM measured after 48 hrs by Annexin-V/propidium iodide staining based flow cytometry (reference value: 0.2%); assay type: functional
[19] = Immunosuppressive activity in concanavalin A stimulated BALB/c mouse lymph node cells assessed as induction of apoptosis by measuring necrotic cells at 20 uM measured after 48 hrs by Annexin-V/propidium iodide staining based flow cytometry (reference value: 0%); assay type: functional
Mus musculus [20] = species on record: Mus musculus; experiment: Immunosuppressive activity in concanavalin A stimulated BALB/c mouse lymph node cells assessed as increase in ratio of Bax/Bcl2 level at 1 to 20 uM measured after 48 hrs by Western blotting analysis; assay type: functional; outline: as §1
Mus musculus [21] = species on record: Mus musculus; experiment: Immunosuppressive activity in concanavalin A stimulated BALB/c mouse lymph node cells assessed as caspase-9 activation at 1 to 20 uM measured after 48 hrs; assay type: functional
[22] = target: RAC-alpha serine/threonine-protein kinase (Mus musculus) (UniProt P31750); experiment: Inhibition of AKT phosphorylation in concanavalin A stimulated BALB/c mouse lymph node cells assessed as IL4 level at 1 uM measured after 48 hrs by ELISA (reference value: 142.4 +/- 12.4 pg/ml)
[23] = target: RAC-alpha serine/threonine-protein kinase (Mus musculus) (UniProt P31750); experiment: Inhibition of AKT phosphorylation in concanavalin A stimulated BALB/c mouse lymph node cells assessed as IL4 level at 10 uM measured after 48 hrs by ELISA (reference value: 142.4 +/- 12.4 pg/ml)
[24] = target: RAC-alpha serine/threonine-protein kinase (Mus musculus) (UniProt P31750); experiment: Inhibition of AKT phosphorylation in concanavalin A stimulated BALB/c mouse lymph node cells assessed as IL4 level at 20 uM measured after 48 hrs by ELISA (reference value: 142.4 +/- 12.4 pg/ml)
Outline: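 ELISA for IL-4 or IFN-γ in culture medium: BALB/c […] cells, 2 × 10^6 cells/well, stimulated with ConA (5 μg/mL) with compound at 1, 10, 20 μM for 48 h; absorbance at 450 nm; means ± SEM of three independent experiments.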

[25] = target: RAC-alpha serine/threonine-protein kinase (Mus musculus) (UniProt P31750); experiment: Inhibition of AKT phosphorylation in concanavalin A stimulated BALB/c mouse lymph node cells assessed as IFNgamma level at 1 uM measured after 48 hrs by ELISA (reference value: 575.9 +/- 8.2 pg/ml)
[26] = target: RAC-alpha serine/threonine-protein kinase (Mus musculus) (UniProt P31750); experiment: Inhibition of AKT phosphorylation in concanavalin A stimulated BALB/c mouse lymph node cells assessed as IFNgamma level at 20 uM measured after 48 hrs by ELISA (reference value: 575.9 +/- 8.2 pg/ml)
[27] = target: RAC-alpha serine/threonine-protein kinase (Mus musculus) (UniProt P31750); experiment: Inhibition of AKT phosphorylation in concanavalin A stimulated BALB/c mouse lymph node cells at 20 uM measured after 48 hrs by Western blotting analysis

Sequence of RAC-alpha serine/threonine-protein kinase (Mus musculus) (P31750 whole entry): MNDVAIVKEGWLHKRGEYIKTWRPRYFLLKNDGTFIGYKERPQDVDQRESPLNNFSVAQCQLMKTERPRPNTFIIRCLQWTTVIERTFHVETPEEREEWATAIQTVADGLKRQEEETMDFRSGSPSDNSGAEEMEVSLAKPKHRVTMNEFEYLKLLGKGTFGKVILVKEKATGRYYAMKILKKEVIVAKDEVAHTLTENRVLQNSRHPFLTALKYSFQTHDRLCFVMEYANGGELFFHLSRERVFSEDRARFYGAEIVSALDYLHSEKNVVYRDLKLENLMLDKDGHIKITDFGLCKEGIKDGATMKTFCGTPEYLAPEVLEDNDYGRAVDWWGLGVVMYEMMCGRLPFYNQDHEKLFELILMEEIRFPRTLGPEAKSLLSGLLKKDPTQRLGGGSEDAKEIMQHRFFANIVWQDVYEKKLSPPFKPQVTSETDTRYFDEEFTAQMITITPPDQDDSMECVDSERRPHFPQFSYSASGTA

CC(C)CC(=O)c1c(O)c(C=O)c(O)c(C[C@@]2(C)CCC3C2[C@H]2[C@@H](CC[C@@]3(C)O)C2(C)C)c1O (stereo partly drawn)
CC50 at 48 h [1]: 554 µM
pIC50 [2]: 4.74
Ratio CC50/IC50 [3]: 30.5

CC(C)C[C@H](c1c(O)c(C=O)c(O)c(C=O)c1O)C1CC[C@@H](C)C2=C[C@@H](C(C)(C)O)CC[C@@]21C (stereo partly drawn)
CC50 at 48 h [1]: 544 µM
pIC50 [2]: 4.28
Ratio CC50/IC50 [3]: 10.4

CC(C)C[C@H]1c2c(O)c(C=O)c(O)c(C=O)c2O[C@]23CC[C@@]1(C)C2[C@H]1[C@@H](CC[C@@H]3C)C1(C)C (stereo partly drawn)
CC50 at 48 h [1]: 588 µM
pIC50 [2]: 4.16
Ratio CC50/IC50 [3]: 8.5

CC(C)C[C@H](c1c(O)c(C=O)c(O)c(C=O)c1O)[C@@]1(C)CC[C@@H]2[C@@H]1[C@H]1[C@@H](CC[C@@]2(C)O)C1(C)C [MACROCARPAL B]
CC50 at 48 h [1]: 570 µM
pIC50 [2]: 4.51
Ratio CC50/IC50 [3]: 18.4

CCC(C)C(=O)c1c(O)c(C)c(OC)c(C)c1O (stereo not drawn)
CC50 at 48 h [1]: 623 µM
pIC50 [2]: 4.15
Ratio CC50/IC50 [3]: 8.9

CO[C@]1(C)CC[C@@H]2[C@H]([C@H]3[C@H]1CC[C@]3(C)[C@@H](CC(C)C)c1c(O)c(C=O)c(O)c(C=O)c1O)C2(C)C
CC50 at 48 h [1]: 578 µM
pIC50 [2]: 4.16
Ratio CC50/IC50 [3]: 8.5

CC(C)C[C@@H](c1c(O)c(C=O)c(O)c(C=O)c1O)[C@@]1(C)CC[C@@H]2[C@@H]1[C@H]1[C@@H](CC[C@@]2(C)O)C1(C)C [MACROCARPAL A]
CC50 at 48 h [1]: 597 µM
pIC50 [2]: 4.69
Ratio CC50/IC50 [3]: 29.2

CC(C)CC(=O)c1c(O)c(C=O)c(O)c(C[C@H]2CC[C@@](C)(O)C3[C@H]4[C@@H](CC[C@@]32C)C4(C)C)c1O (stereo partly drawn)
CC50 at 48 h [1]: 598 µM
pIC50 [2]: 4.45
Ratio CC50/IC50 [3]: 16.9

CC(C)C[C@@H]1c2c(O)c(C=O)c(O)c(C=O)c2O[C@]2(C)C=C[C@@](O)(C(C)C)CC12 (stereo partly drawn)
CC50 at 48 h [1]: 656 µM
pIC50 [2]: 4.99
Ratio CC50/IC50 [3]: 64.2

CC(C)C[C@H](c1c(O)c(C=O)c(O)c(C=O)c1O)[C@@]1(C)CC[C@@H]2[C@@H]1[C@H]1[C@@H](CC[C@]2(C)O)C1(C)C
CC50 at 48 h [1]: 597 µM
pIC50 [2]: 4.58
Ratio CC50/IC50 [3]: 22.7

C/C1=C/[C@H]2[C@@H](CC[C@]3(C)Oc4c(C=O)c(O)c(C=O)c(O)c4[C@@H](CC(C)C)C3CC1)C2(C)C (stereo partly drawn)
CC50 at 48 h [1]: 600 µM
pIC50 [2]: 3.89
Ratio CC50/IC50 [3]: 4.6

CC(C)C[C@H]1c2c(O)c(C=O)c(O)c(C=O)c2O[C@]2(C)C=C[C@@](O)(C(C)C)CC12 (stereo partly drawn)
Activity (Mus musculus [4]): Active
Activity (Mus musculus [5]): Active
CC50 at 48 h [1]: 664 µM
pIC50 [2]: 4.93
Ratio CC50/IC50 [3]: 56.3
Activity (Mus musculus [6]): Active
Activity (Mus musculus [7]): Active
Activity [8]: 47.5%
Activity [9]: 25.1%
Activity [10]: 18.3%
Activity [11]: 9.1%
Activity [12]: 32.3%
Activity [13]: 42.7%
Activity [14]: 19.3%
Activity [15]: 5.7%
Activity [16]: 4.2%
Activity [17]: 63.1%
Activity [18]: 31.7%
Activity [19]: 1%
Activity (Mus musculus [20]): Active
Activity (Mus musculus [21]): Active
Activity [22]: 118 pg/mL
Activity [23]: 99.7 pg/mL
Activity [24]: 68.9 pg/mL
Activity [25]: 347 pg/mL
Activity [26]: 52.5 pg/mL
inhibition [27]: Active

CO[C@]1(C)CC[C@@H]2[C@H]([C@H]3[C@H]1CC[C@]3(C)[C@H](CC(C)C)c1c(O)c(C=O)c(O)c(C=O)c1O)C2(C)C
CC50 at 48 h [1]: 562 µM
pIC50 [2]: 4.45
Ratio CC50/IC50 [3]: 15.7

CC(C)CC(=O)c1c(O)c(C=O)c(O)c(C[C@H]2CC[C@H](C)C3=C[C@@H](C(C)(C)O)CC[C@@]32C)c1O
CC50 at 48 h [1]: 578 µM
pIC50 [2]: 4.72
Ratio CC50/IC50 [3]: 30.2

C=C1CC[C@@H]2[C@H](C3C1CC[C@]3(C)C(CC(C)C)c1c(O)c(C=O)c(O)c(C=O)c1O)C2(C)C (stereo partly drawn)
CC50 at 48 h [1]: 541 µM
pIC50 [2]: 4.16
Ratio CC50/IC50 [3]: 8.3

COc1c(C)c(O)c(C)c(O)c1C(=O)CC(C)C
CC50 at 48 h [1]: 670 µM
pIC50 [2]: 3.88
Ratio CC50/IC50 [3]: 5

CC(C)C[C@@H](c1c(O)c(C=O)c(O)c(C=O)c1O)[C@@]1(C)C=C2C(C)CC[C@H](C(C)(C)O)C2CC1 (stereo partly drawn)
CC50 at 48 h [1]: 596 µM
pIC50 [2]: 4.39
Ratio CC50/IC50 [3]: 14.5

CC(C)C[C@@H](c1c(O)c(C=O)c(O)c(C=O)c1O)C1CC[C@@H](C)C2=C[C@@H](C(C)(C)O)CC[C@@]21C (stereo partly drawn)
CC50 at 48 h [1]: 602 µM
pIC50 [2]: 4.37
Ratio CC50/IC50 [3]: 14.2
